# Hits are enriched below; roughly 1.6% of the tested compounds scored in any of these assays.
# RBBP9 inh = blocks human serine hydrolase RBBP9; O75884; recombinant RBBP9, FP-Rh probe fluorescence polarization; inhibition, % at 7.94 µM; 220,000 compounds, 0.2% hits;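 active = inhibition above the campaign mean of all tested compounds plus 3 SD, cut at about 14% in these data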;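 note: plate controls were DMSO wells with RBBP9 for no effect and wells lacking RBBP9 protein for full effect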
#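 System: RBBP9 protein / Quantity: 2.5 µM RBBP9 dispensing solution, before mixing / Also added: Serine-hydrolase probe FP-Rh, 375 nM pre-mixing / Dosing: 7.94 µM single dose, 0.794% DMSO / Timing: enzyme-compound preincubation 30 min, then probe labeling 45 min, 25 °C / Signal: FP readout at 525/598 nm / Controls: DMSO-treated enzyme wells and wells lacking RBBP9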
# 14-3-3 Bad PPI = disrupts binding of bovine 14-3-3 zeta to phospho-Bad peptide; TR-FRET 14-3-3zeta/Dy647-pBad peptide displacement, 1 h; inhibition, % at 21.7 µM; 220,000 compounds, 0.71% hits; AID 781;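 active = inhibition above about 70%, limit read from the data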;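 note: 0% = full 14-3-3 plus peptide FRET controls and 100% = background without 14-3-3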
# EBV gp42 block = blocks Epstein-Barr virus glycoprotein 42 binding; Q1HVG2; Fluorescence polarization binding assay, mP read-out; inhibition, % (tested at 21.74 µM); 220,000 compounds, 0.42% hits; AID 1085
# PKD1 kinase inh = blocks activity of human protein kinase D1 | Q15139 | PKD1 kinase fluorescence polarization assay | inhibition, % (concentration not given with the values) | 200,000 compounds, 0.056% hits | AID 797
# eIF4E 4G PPI = eIF4E/eIF4G interaction inhibition in translation initiation; P63073+Q04637; TR-FRET eIF4E-eIF4GI(517-606) binding, 2 h; inhibition, % at 21.7 µM; 220,000 compounds, 0.37% hits; AID 782;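 active = inhibition above about 30%, limit read from the data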;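 note: 0% = full FRET control wells and 100% = background wells lacking eIF4GI fragment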
# The depositor's hits bear a star; / = no result shown; [ ] = remark or other dose. Cut-off read from the data, not from the text of the source, unless noted: active = inhibition above about 50%; inactive = the rest.
SMILES,RBBP9 inh,14-3-3 Bad PPI,EBV gp42 block,PKD1 kinase inh,eIF4E 4G PPI
CCCCCCn1c(=O)[nH]c2nc3cc(N)ccc3nc2c1=O,0,-3,148*,7,7
CCCC(c1nnnn1Cc1ccc(F)cc1)N1CCN(C2CCCCC2)CC1 (stereo unspecified),-1,75*,-20,-10,-13
Nc1c(C(=O)NCc2cccnc2)sc(=S)n1-c1ccccc1,-9,5,-8,-12,33*
COc1cc(CN2CCN(C(=O)CC(C)C)CC2)cc(OC)c1O,-3,39,1,-17,2
CN1CCN(C2=C(Cl)C(=O)C(c3cnc(N4CCCCC4)s3)=C(Cl)C2=O)CC1,3,83*[fluorescence artefact?],-7,2,54*[fluorescence artefact?]
CCOC(=O)Cc1c(C)nc2c(-c3ccc(Cl)cc3)c[nH]n2c1=O,-7,-10,10,-5,16
Cc1ccc2c(c1)nnn2C1CCN(CC(=O)NNC(=O)c2ccco2)CC1,1,-2,-3,10,1
Cc1ccc([N+](=O)[O-])cc1NC(=O)Cc1cccs1,-2,56,36,-7,37*
CCN1C(=O)/C(=C\c2cn(CCC#N)nc2-c2ccc(F)cc2)SC1=S,-2,-15,-48,-2,5
C/C(=N\NC(=O)c1ccc2c(c1)OCO2)c1ccc(O)cc1,-7,-1,8,/,-8
CCn1c(=O)c2c3c(sc2n2c(=S)[nH]nc12)CCC3,-1,12,-18,-4,52*
CC(=O)N1CCN(CC(=O)Nc2c(Cl)cccc2Cl)CC1,-7,76*,-12,-1,-13
O=C(Oc1ccc(Nc2ncnc3ccccc23)cc1)c1cccnc1,-3,82*,8,-2,-1
O=C(Nc1nccs1)C(c1ccccc1)N1CCCC1 (stereo unspecified),-5,-10,65*,-8,-4
CC(C)N(C(=O)C[n+]1ccsc1N)c1ccccc1,-7,2,-1,3,0
C=CCN(c1ccccc1C(=O)NCC(=O)O)S(=O)(=O)c1ccccc1C,0,-10,-12,/,-4
O=C(COc1ccccc1[N+](=O)[O-])Nc1ccc2c(c1)OCO2,-2,-15,5,-4,0
CCOC(=O)c1cc(-c2ccccc2)sc1NC(=O)COC(=O)c1ccc(Cl)c(S(N)(=O)=O)c1,1,10,-6,-5,7
CSc1nc(N)n2nc(-c3ccc(Cl)cc3)cc2n1,-5,4,-20,/,-10
CCOc1ccc2cc(C#N)c(SCC(=O)NC(C)CC)nc2c1 (stereo unspecified),-4,-13,-40,-1,-47
COC(=O)Cc1[nH]c(=S)[nH]c1C(=O)OC,-1,-6,-8,/,8
COc1ccc(S(=O)(=O)Nc2ccc(-n3cccc3)cc2)cc1,-4,-1,6,-2,2
OCc1ccccc1N=c1ssnc1Cl,-6,35,-15,-8,-6
CC(C)c1ccc(Nc2c([N+](=O)[O-])c(=O)n(C)c3ccccc23)cc1,-12,8,4,/,-3
CN(C)c1ccc(/C=C/C(=O)c2cc(Cl)ccc2O)cc1,0,-14,65*,/,2
SMILES,RBBP9 inh,14-3-3 Bad PPI,EBV gp42 block,PKD1 kinase inh,eIF4E 4G PPI
CCCCNC(=S)NCCN1CCCCC1,-4,66,-2,2,-5
CCN(CC)C(=O)c1ccccc1NC(=O)CN1C(=O)c2ccccc2C1=O,-11,-4,-17,-2,6
Cc1ccc(Cn2nc(C)c(NC(=O)CSc3nc4c(c(C(F)(F)F)n3)CCc3ccccc3-4)c2C)cc1,-8,66,0,-13,30*
Cc1ccc([N+](=O)[O-])cc1-c1ccc(/C=N/NC(=O)c2cc3c(ccc4ccccc43)o2)o1,-6,85*[fluorescence artefact?],-33,-8,-22
O=C(NN=C1CCCC1)C1COc2ccccc2O1 (stereo unspecified),-3,-9,-5,-1,4
Cc1ccc(-c2nnc(Nc3ccc4c(c3)OCO4)c3ccccc23)cc1S(=O)(=O)NC(C)C,4,-9,-12,5,-1
O=C1NC(=O)[C@@H]2C3c4ccccc4C=CN3[C@H](C(=O)c3cccs3)[C@H]12 (stereo partly specified),-1,18,88*,12,-15
COc1cc(/C=N/Nc2ccccc2C(F)(F)F)ccc1O,-4,-2,5,1,1
CCOC(=O)N1CCC(=NNC(=O)COc2ccc(OC)cc2)CC1,-4,2,-2,-4,1
CN(C)C(=O)C(=O)c1cccn1-c1cccc(Cl)c1C#N,-8,-11,-2,6,1
CCS(=O)(=O)c1ccc2oc(Nc3cc(C)cc(C)c3)nc2c1,-10,2,1,0,3
O=S(=O)(Nc1ccc(Cl)cc1)c1ccc2c(c1)CCO2,-12,98*,0,/,-1
O=C(Nc1nc(-c2ccccc2)nc2ccccc12)c1ccc(F)cc1,6,1,-17,0,8
CCOCCCNc1nc2c(C)cccn2c(=O)c1/C=C1\SC(=S)N(CC(C)C)C1=O,-6,1,104*,-10,-19
CCN1CCN(C(c2cc(OC)ccc2OC)c2nnnn2Cc2ccccc2)CC1 (stereo unspecified),4,79*,-2,2,8
Cc1ccc(-c2ccc(/C=N\NC(=O)c3cc4c(ccc5ccccc54)o3)o2)cc1[N+](=O)[O-],-1,83*[fluorescence artefact?],-26,12,19
O=C(Nc1nc2c(s1)CN(Cc1ccccc1)CC2)c1c(F)cccc1F,-5,-2,-26,6,-1
Cc1ccsc1/C=N/n1c(COc2ccccc2)n[nH]c1=S,-1,-4,0,3,6
CCCCn1nc2cc(C(=O)NCc3cc(C(F)(F)F)cc(C(F)(F)F)c3)ccc2c1OC,-8,/,-10,-9,/
O=S(=O)(Nc1nc2ccccc2s1)c1cnc(Cl)c(Br)c1,-5,0,3,/,6
O=C(CNC(=O)c1ccccc1Br)N/N=C/c1cc(Br)ccc1O,-3,93*,1,-8,0
CCOc1ccc(CN(C)CCc2ccccn2)cc1,-5,53,3,0,1
COc1ccc(NC(=O)CSc2nc3c(c(-c4cccs4)c2C#N)CN(C)CC3)cc1OC,6,-2,57*,-2,-4
COc1ccc2nc(SCC(=O)NC(C)C)[nH]c2c1,-10,80*,-5,-5,6
O=C(Nc1ccc(Nc2ccncc2)cc1)c1ccc(Nc2ccnc3ccc([N+](=O)[O-])cc23)cc1,7,82*,-6,/,-58
SMILES,RBBP9 inh,14-3-3 Bad PPI,EBV gp42 block,PKD1 kinase inh,eIF4E 4G PPI
COc1cc2c(cc1OC)CN(Cc1cccs1)CC2,8,74*,-2,-5,0
O=c1oc2cc(OCc3ccc(C(F)(F)F)cc3)ccc2cc1-c1ccccn1,-7,-4,-19,-8,2
Nc1ccc(-c2cc(N)n(-c3ccccc3)n2)cc1,-5,81*,-8,-5,8
COc1ccc2c(-c3cc4ccc(OCc5ccc(F)cc5)cc4oc3=O)cc(=O)oc2c1,-9,92*[fluorescence artefact?],-35,-19,15
CS(=O)(=O)c1ccc2nc(NC(=O)c3ccc(NS(=O)(=O)c4ccc(F)c(F)c4)cc3)sc2c1,-22,72*,-69,/,-10
C=CCSc1nc2c(cc1C#N)CCC2,1,90*[fluorescence artefact?],-15,-10,-5

# Compound activity as filed in PubChem BioAssay.
